Reference: the M2OR odorant receptor database
Residue numbers refer to the chain shown, from its start.

Legend:
Details in all cases: stereoisomer not certain
OR2G2 (Homo sapiens) = target: T1, OR2G2 (Homo sapiens) (UniProt Q8NGZ5)
T1 sequence (whole entry): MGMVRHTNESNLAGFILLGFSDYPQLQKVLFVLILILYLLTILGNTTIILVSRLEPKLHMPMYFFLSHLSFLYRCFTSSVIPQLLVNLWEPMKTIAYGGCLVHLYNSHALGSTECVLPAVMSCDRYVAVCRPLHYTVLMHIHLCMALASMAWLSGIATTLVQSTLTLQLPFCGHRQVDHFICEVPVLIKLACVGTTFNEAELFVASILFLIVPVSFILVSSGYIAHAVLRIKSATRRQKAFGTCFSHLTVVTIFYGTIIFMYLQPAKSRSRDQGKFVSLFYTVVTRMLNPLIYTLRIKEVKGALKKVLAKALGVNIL
Outline: (§1)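 Each entry records the cell line, G-protein, co-transfected protein and tags used. Methods varied with the source, often transient luciferase assays in mammalian cell lines. A receptor–molecule pair is called responsive (active) if the original authors judged its signal statistically different from baseline and non-responsive (inactive) otherwise.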

OR2F1 (Homo sapiens) = target: T2, OR2F1 (Homo sapiens) (UniProt Q13607)
T2 sequence (whole entry): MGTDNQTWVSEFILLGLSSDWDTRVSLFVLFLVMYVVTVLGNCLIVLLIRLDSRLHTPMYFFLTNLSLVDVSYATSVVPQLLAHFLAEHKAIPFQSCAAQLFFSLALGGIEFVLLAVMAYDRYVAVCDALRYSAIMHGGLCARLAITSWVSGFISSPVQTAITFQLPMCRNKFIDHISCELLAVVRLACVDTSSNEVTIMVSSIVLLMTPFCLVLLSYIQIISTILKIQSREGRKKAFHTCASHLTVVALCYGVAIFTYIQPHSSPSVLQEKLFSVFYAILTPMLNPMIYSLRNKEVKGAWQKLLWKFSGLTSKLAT
Outline: as §1

OR2F2 (Homo sapiens) = target: T3, OR2F2 (Homo sapiens) (UniProt O95006)
T3 sequence (whole entry): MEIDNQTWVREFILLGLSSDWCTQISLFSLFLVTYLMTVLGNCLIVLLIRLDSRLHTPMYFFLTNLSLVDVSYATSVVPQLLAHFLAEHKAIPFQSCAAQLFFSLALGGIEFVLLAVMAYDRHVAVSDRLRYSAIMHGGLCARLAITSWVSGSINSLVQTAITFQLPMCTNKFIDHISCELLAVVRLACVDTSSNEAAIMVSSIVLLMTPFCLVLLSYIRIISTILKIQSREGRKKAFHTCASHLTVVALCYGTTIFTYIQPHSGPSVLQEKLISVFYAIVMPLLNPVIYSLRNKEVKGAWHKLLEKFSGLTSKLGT
Outline: as §1

OR2G3 (Homo sapiens) = target: T4, OR2G3 (Homo sapiens) (UniProt Q8NGZ4)
T4 sequence (whole entry): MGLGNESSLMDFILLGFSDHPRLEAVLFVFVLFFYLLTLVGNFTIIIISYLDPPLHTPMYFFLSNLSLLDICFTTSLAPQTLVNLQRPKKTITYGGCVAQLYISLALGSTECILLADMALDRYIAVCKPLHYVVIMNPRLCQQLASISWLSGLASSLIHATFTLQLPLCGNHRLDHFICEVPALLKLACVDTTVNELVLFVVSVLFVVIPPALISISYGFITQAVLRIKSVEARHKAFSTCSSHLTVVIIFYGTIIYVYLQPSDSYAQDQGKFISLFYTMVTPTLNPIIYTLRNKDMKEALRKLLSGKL
Outline: as §1

OR2G6 (Homo sapiens) = target: T5, OR2G6 (Homo sapiens) (UniProt Q5TZ20)
T5 sequence (whole entry): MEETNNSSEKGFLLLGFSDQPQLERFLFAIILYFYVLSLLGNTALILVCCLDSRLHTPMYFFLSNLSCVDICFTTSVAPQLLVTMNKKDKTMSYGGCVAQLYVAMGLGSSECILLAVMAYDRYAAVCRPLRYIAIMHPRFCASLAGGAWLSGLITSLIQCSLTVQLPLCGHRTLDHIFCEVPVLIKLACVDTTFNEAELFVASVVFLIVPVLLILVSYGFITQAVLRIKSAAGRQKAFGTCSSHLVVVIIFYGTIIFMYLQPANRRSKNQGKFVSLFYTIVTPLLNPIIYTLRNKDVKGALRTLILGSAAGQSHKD
Outline: as §1

OR2H1 (Homo sapiens) = target: T6, OR2H1 (Homo sapiens) (UniProt Q9GZK4)
T6 sequence (whole entry): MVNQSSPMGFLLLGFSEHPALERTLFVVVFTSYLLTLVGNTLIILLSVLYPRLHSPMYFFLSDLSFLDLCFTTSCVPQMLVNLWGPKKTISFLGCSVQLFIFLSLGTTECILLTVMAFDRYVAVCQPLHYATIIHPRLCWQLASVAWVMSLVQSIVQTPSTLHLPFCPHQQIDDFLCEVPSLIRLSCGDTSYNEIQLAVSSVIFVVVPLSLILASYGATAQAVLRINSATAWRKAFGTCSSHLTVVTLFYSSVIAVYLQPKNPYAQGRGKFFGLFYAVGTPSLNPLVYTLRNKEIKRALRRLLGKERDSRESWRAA
Outline: as §1

OR2H2 (Homo sapiens) = target: T7, OR2H2 (Homo sapiens) (UniProt O95918)
T7 sequence (whole entry): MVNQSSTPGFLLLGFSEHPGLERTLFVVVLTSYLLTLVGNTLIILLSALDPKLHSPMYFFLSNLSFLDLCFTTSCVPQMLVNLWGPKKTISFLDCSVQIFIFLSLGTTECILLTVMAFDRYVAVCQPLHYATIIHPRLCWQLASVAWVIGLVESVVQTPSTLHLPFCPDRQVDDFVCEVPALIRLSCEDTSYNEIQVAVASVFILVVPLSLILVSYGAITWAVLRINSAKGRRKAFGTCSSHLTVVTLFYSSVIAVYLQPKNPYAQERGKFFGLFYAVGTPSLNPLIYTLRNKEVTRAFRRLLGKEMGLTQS
Outline: as §1

OR2J1 (Homo sapiens) = target: T8, OR2J1 (Homo sapiens) (UniProt Q9GZK6)
T8 sequence (whole entry): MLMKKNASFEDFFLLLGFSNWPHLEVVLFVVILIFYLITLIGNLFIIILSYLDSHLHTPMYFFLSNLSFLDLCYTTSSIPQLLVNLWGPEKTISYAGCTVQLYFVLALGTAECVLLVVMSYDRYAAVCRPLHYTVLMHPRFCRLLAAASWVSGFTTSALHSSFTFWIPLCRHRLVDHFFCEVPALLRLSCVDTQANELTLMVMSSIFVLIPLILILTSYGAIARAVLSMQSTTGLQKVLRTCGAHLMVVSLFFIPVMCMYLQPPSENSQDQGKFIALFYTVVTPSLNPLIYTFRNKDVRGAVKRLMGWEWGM
Outline: as §1

OR2J2 (Homo sapiens) = target: T9, OR2J2 (Homo sapiens) (UniProt O76002)
T9 sequence (whole entry): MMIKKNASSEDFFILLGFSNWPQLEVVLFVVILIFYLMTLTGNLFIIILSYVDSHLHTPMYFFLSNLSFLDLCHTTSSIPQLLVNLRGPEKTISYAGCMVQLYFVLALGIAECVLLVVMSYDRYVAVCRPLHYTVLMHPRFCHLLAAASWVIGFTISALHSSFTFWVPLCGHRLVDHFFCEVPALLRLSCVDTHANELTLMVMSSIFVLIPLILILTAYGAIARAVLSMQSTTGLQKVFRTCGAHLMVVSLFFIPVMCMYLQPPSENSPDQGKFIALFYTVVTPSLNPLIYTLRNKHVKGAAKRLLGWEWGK
Outline: as §1

OR2J3 (Homo sapiens) = target: T10, OR2J3 (Homo sapiens) (UniProt O76001)
T10 sequence (whole entry): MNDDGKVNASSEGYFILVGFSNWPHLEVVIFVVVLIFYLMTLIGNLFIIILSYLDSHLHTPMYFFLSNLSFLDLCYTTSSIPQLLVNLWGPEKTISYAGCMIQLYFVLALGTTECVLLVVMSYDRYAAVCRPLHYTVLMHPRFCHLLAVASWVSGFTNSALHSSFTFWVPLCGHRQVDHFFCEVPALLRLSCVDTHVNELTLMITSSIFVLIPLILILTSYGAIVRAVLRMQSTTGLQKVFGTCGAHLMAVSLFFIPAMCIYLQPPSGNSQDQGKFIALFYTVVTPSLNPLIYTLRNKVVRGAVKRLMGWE
Outline: as §1

OR2K2 (Homo sapiens) = target: T11, OR2K2 (Homo sapiens) (UniProt Q8NGT1)
T11 sequence (whole entry): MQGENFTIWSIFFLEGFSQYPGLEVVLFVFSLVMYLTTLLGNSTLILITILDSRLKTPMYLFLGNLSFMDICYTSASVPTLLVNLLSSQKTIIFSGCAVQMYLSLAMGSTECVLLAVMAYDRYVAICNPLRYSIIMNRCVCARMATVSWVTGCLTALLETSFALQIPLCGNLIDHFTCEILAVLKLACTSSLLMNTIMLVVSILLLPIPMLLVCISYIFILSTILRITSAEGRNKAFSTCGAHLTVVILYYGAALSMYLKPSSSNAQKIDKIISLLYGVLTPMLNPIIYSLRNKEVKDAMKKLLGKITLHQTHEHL
Outline: as §1

OR2G2 L167P R236G = system: T12, OR2G2 L167P R236G
T12 sequence (whole entry): T1 sequence (whole entry) with L167P, R236G
Outline: as §1

OR2G3 I289V = system: T13, OR2G3 I289V
T13 sequence (whole entry): T4 sequence (whole entry) with I289V
Outline: as §1

OR2H2 = system: T14, OR2H2
T14 sequence (whole entry): T7 sequence (whole entry) with L30F, A48V
Outline: as §1

OR2J1 L14I V182A = system: T15, OR2J1 L14I V182A
T15 sequence (whole entry): T8 sequence (whole entry) with L14I, V182A
Outline: as §1

OR2J2 = system: T16, OR2J2
T16 sequence (whole entry): T9 sequence (whole entry) with H74Y, A111T, A146V, A218T
Outline: as §1

OR2J3 = system: T17, OR2J3
T17 sequence (whole entry): T10 sequence (whole entry) with V228I, I261M
Outline: as §1

Measured: odorant receptor agonist call

CCC=C(C)C(O)CCCCC (stereo not given)
inactive: OR2G2 (Homo sapiens)

COC1CC2CC1C1CC(C=O)CC21 (stereo not given)
inactive: OR2G2 (Homo sapiens)

CC(C)CCCC(C)(C)O
inactive: OR2G2 (Homo sapiens)

CC1CCCCCCCCCCCCC(=O)C1 (stereo not given)
not listed: OR2G2 L167P R236G | OR2G3 I289V | OR2H2 | OR2J1 L14I V182A | OR2J2 | OR2J3
inactive: all other assays above

Cc1cnc(C)c(C)n1
not listed: OR2J2 (Homo sapiens)
inactive: all other assays above

CCCC(S)CCOC(C)=O (stereo not given)
not listed: OR2J2 (Homo sapiens)
inactive: all other assays above

CC1=C(O)C(=O)OC1C (stereo not given)
not listed: OR2J2 (Homo sapiens)
inactive: all other assays above

CCC(S)C(C)CO (stereo not given)
not listed: OR2G2 L167P R236G | OR2G3 I289V | OR2H2 | OR2J1 L14I V182A | OR2J2 | OR2J3
inactive: all other assays above

CCC1OC(C)=C(O)C1=O (stereo not given)
not listed: OR2J2 (Homo sapiens)
inactive: all other assays above

CC1CC(C)(c2ccccc2)CO1 (stereo not given)
inactive: OR2G2 (Homo sapiens)
